# According to ChEMBL document CHEMBL1141748, “Nocardimicins A, B, C, D, E, and F, siderophores with muscarinic M3 receptor inhibiting activity from Nocardia sp. TP-A0674” (J Nat Prod, 2005):
# What was measured:
# [1] = molecular target: Muscarinic acetylcholine receptor M3 (Homo sapiens, UniProt P20309); test: Displacement of [3H]NMS from human muscarinic M3 receptor expressed in insect Sf9 cells
# Summary of the method: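 Competition binding used Sf9 membranes stably expressing human M3, incubated with 0.29 nM [3H]-NMS (assay Kd 0.078 nM, Bmax 3.2 pmol/mg protein) in 50 mM Tris-HCl, 10 mM MgCl2, 1 mM EDTA, pH 7.4, 25 °C, 1 h. Nonspecific binding was set with 1 µM atropine. IC50 was taken from competition curves and converted to apparent Ki by Cheng-Prusoff.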
# [2] = molecular target: T1, Muscarinic acetylcholine receptor M1 (Homo sapiens, UniProt P11229); test: Binding affinity to human muscarinic M1 receptor expressed in insect Sf9 cells
# T1 sequence (P11229 whole entry): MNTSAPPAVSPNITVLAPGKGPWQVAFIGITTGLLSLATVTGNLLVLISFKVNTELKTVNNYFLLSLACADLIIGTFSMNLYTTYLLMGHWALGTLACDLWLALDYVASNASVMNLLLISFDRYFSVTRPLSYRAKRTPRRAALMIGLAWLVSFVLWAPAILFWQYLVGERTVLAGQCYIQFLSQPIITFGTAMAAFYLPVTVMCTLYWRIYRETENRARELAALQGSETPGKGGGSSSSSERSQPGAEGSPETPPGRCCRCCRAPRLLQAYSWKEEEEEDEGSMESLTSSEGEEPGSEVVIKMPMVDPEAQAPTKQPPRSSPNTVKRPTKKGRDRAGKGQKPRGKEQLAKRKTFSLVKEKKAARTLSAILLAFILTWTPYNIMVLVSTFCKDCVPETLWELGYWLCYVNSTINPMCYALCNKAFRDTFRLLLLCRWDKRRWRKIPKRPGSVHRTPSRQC
# Summary of the method: (§1)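 Membranes from Sf9 insect cells stably expressing the human receptor were incubated with 0.29 nM [3H]-NMS in 50 mM Tris-HCl, 10 mM MgCl2, 1 mM EDTA, pH 7.4, for 1 h at 25 °C. Nonspecific binding was defined with 1 µM atropine. IC50 was taken from competition curves and converted to apparent Ki by Cheng-Prusoff.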
# [3] = molecular target: T2, Muscarinic acetylcholine receptor M2 (Homo sapiens, UniProt P08172); test: Binding affinity to human muscarinic M2 receptor expressed in insect Sf9 cells; summary of the method: as §1
# T2 sequence (P08172 whole entry): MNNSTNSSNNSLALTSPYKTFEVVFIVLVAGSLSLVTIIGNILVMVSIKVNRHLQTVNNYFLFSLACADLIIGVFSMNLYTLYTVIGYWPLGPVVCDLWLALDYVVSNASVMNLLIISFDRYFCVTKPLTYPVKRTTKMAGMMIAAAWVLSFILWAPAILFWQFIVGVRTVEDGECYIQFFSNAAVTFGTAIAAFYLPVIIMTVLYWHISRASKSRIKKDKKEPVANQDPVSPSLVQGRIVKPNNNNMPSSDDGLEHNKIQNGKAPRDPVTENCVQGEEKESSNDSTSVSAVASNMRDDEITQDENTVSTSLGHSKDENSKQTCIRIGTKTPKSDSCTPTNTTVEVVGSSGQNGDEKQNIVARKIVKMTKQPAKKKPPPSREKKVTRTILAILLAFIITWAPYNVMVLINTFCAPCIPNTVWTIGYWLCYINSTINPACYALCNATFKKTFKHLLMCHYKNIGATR
# [4] = molecular target: T3, Muscarinic acetylcholine receptor M4 (Homo sapiens, UniProt P08173); test: Binding affinity to human muscarinic M4 receptor expressed in insect Sf9 cells; summary of the method: as §1
# T3 sequence (P08173 whole entry): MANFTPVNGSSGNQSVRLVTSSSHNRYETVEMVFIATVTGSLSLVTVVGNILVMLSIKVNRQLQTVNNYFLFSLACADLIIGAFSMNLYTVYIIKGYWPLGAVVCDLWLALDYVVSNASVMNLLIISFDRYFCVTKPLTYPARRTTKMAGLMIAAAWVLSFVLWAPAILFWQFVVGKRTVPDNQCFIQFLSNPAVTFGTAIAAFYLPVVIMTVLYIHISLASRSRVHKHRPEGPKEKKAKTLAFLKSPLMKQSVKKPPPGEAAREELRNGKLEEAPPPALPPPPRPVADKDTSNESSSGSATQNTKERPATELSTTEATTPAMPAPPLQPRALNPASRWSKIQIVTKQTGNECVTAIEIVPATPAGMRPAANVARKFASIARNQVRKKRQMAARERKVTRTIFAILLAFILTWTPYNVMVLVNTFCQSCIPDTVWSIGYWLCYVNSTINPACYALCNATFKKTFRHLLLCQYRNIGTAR
# [5] = molecular target: T4, Muscarinic acetylcholine receptor M5 (Homo sapiens, UniProt P08912); test: Binding affinity to human muscarinic M5 receptor expressed in insect Sf9 cells; summary of the method: as §1
# T4 sequence (P08912 whole entry): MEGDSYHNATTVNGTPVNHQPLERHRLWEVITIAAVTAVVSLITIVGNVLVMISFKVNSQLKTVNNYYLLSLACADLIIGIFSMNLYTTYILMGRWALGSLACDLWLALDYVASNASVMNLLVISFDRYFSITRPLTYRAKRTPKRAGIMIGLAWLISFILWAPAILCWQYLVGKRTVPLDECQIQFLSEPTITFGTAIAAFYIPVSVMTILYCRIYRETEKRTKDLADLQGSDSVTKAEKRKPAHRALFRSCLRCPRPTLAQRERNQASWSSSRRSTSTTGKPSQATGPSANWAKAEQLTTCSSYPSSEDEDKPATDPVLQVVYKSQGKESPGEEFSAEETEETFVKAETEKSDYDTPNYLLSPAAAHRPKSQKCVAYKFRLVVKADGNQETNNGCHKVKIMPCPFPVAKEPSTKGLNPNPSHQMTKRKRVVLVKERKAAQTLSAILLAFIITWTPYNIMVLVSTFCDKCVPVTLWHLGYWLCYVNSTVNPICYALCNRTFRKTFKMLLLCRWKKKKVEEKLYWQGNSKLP
# Muscarinic acetylcholine receptor M3, sequence (P20309 whole entry): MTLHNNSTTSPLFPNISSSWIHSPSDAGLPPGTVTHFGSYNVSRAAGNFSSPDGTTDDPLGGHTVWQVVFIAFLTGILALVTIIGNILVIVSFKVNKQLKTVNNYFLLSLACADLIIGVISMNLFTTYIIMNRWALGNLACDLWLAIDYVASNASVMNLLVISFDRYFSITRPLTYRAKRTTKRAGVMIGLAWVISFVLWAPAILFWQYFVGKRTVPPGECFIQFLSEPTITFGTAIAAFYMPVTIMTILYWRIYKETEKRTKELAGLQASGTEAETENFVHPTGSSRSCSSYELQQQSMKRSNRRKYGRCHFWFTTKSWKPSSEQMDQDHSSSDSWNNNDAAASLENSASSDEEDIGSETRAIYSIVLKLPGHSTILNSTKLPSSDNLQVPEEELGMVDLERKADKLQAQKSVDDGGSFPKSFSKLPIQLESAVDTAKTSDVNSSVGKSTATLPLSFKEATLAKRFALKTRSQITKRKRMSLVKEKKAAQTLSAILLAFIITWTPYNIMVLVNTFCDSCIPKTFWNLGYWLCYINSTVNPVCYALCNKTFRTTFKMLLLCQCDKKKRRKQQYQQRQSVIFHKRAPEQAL
IC50 [1] [nM],Ki [1] [nM],SMILES,further results
5890,1250,CCCCCCCCCC(OC(=O)C(CCCCN(O)C(C)=O)NC(=O)c1coc(-c2ccccc2O)n1)C(C)C(=O)NC1CCCCN(O)C1=O (stereo not given) [NOCARDIMICIN A],–
630,130,CCCCCCCCCCCC(OC(=O)C(CCCCN(O)C(C)=O)NC(=O)c1coc(-c2ccccc2O)n1)C(C)C(=O)NC1CCCCN(O)C1=O (stereo not given) [NOCARDIMICIN B],IC50 [2]: 2030 nM; Ki [2]: 490 nM; IC50 [3]: 1780 nM; Ki [3]: 630 nM; IC50 [4]: 1040 nM; Ki [4]: 140 nM; IC50 [5]: 1640 nM; Ki [5]: 1180 nM
4700,1000,CCCCCCCCCCCC(OC(=O)C(CCCCN(O)C(C)=O)NC(=O)c1coc(-c2ccccc2O)n1)C(C)C(=O)NC1CCCCNC1=O (stereo not given) [NOCARDIMICIN C],–
1100,230,CCCCCCCCCCCCCC(OC(=O)C(CCCCN(O)C(C)=O)NC(=O)c1coc(-c2ccccc2O)n1)C(C)C(=O)NC1CCCCN(O)C1=O (stereo not given) [NOCARDIMICIN D],–
6290,1330,CCCCCCCCCCCCCCCC(OC(=O)C(CCCCN(O)C(C)=O)NC(=O)c1coc(-c2ccccc2O)n1)C(C)C(=O)NC1CCCCN(O)C1=O (stereo not given) [NOCARDIMICIN F],–
4560,970,CCCCCCCCCCCCCC(OC(=O)C(CCCCN(O)C(C)=O)NC(=O)c1coc(-c2ccccc2O)n1)C(C)C(=O)NC1CCCCNC1=O (stereo not given) [NOCCARDIMICIN E],–
